For assay [1], the system named is Staphylococcus aureus. Kind of assay: Antimicrobial activity against Panton-valentine leukocidin positive community acquired methicillin-resistant Staphylococcus aureus NRS192 obtained from patient with pneumonia and septic arthritis infected in human THP-1 cells assessed as decrease in bacterial growth after 24 hrs at pH 5.5. In kind it is functional, organism-based. The conditions noted are these: NRS192, THP-1, 24 h. The essentials: (§1)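 Bacteria phagocytosed by unactivated human THP-1 macrophages, then incubated 24 h with extracellular antibiotic at about 0.01× to 100× the pH 5.5 broth MIC. CFU per mg cell protein counted against the original inoculum, n = 3. A Hill-equation fit (slope factor 1) gave Emin and Emax, extrapolated to infinitely low and high concentration, and EC50. Static concentration was graphically interpolated.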

Assay [2] deals with Staphylococcus aureus. Briefly: Antimicrobial activity against beta-lactamase negative methicillin-susceptible Staphylococcus aureus ATCC 25923 by broth microdilution method at pH 7.4. In kind it is functional. (In general: In broth dilution the organism is exposed to a series of concentrations in liquid medium.)
The subject of assay [3] is Staphylococcus aureus. Briefly: Antimicrobial activity against intracellular beta-lactamase negative methicillin-susceptible Staphylococcus aureus ATCC 25923 infected in human keratinocytes assessed as decrease in bacterial growth after 24 hrs at pH 7.4. Format: functional, organism-based. The note with it: ATCC 25923, 24 h. A digest of the protocol: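 Primary human skin keratinocytes or Calu-3 bronchial epithelial cells, given an inoculum of 5 × 10⁷ to 1 × 10⁸ bacteria/ml and 2 h for internalization. Post-phagocytosis load 1.5 × 10⁶ to 3.0 × 10⁶ CFU per mg cell protein. Cloxacillin dose range in mg/liter for 24 h, n = 3. Hill-derived Emin, Emax and EC50; static concentration interpolated.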

For assay [4], the system named is Staphylococcus aureus. Kind of assay: Antimicrobial activity against Panton-valentine leukocidin positive community acquired methicillin-resistant Staphylococcus aureus N4090440 obtained from wound infection of patient infected in human THP-1 cells assessed as increase in bacterial count from original inoculum at low compound concentration after 24 hrs at pH 5.5. Format: functional. A digest of the protocol: as §1

Assay [5] deals with Staphylococcus aureus. Briefly: Antimicrobial activity against hospital acquired methicillin-resistant Staphylococcus aureus ATCC 33591 infected in human THP-1 cells assessed as decrease in bacterial growth after 24 hrs at pH 7.4. In kind it is functional, organism-based. The conditions noted are these: ATCC 33591, THP-1, 24 h.
Assay [6] concerns Staphylococcus aureus. Briefly: Antimicrobial activity against hospital acquired methicillin-resistant Staphylococcus aureus HMC546 infected in human THP-1 cells assessed as decrease in bacterial growth after 24 hrs at pH 5.5. In kind it is functional, organism-based. The note with it: HMC546, THP-1, 24 h. A digest of the protocol: as §1
Assay [7] deals with Staphylococcus aureus. Kind of assay: Antimicrobial activity against hospital acquired methicillin-resistant Staphylococcus aureus N4120032 obtained from wound infection opf patient infected in human THP-1 cells assessed as decrease in bacterial count from original inoculum at high compound concentration after 24 hrs at pH 5.5. In kind it is functional. The essentials: as §1

The test system of assay [8] is Staphylococcus aureus. Briefly: Antimicrobial activity against animal acquired methicillin-resistant Staphylococcus aureus N7112046 infected in human THP-1 cells assessed as increase in bacterial count from original inoculum at low compound concentration after 24 hrs at pH 5.5. Format: functional. The essentials: as §1

Values after ≈ are worked out from the molar mass of the structure shown.

A word on the MIC: it is the smallest concentration in the dilution series that meets the test's criterion for growth inhibition. With `Cc1onc(-c2ccccc2Cl)c1C(=O)N[C@@H]1C(=O)N2[C@@H]1SC(C)(C)[C@@H]2C(=O)O` [CLOXACILLIN], the EC50 in assay [1] is 6.07 ×MIC; in assay [3], 0.42 µg/mL (≈ 0.964 µM); in assay [5], 0.26 µg/mL (≈ 0.596 µM); in assay [6], 5.67 ×MIC. The compound also displayed an MIC in assay [2] of 0.125 µg/mL (≈ 0.287 µM). Also, the log10cfu in assay [4] was 2.51; in assay [7], 0.74; in assay [8], 1.84.

(Values after ChEMBL document CHEMBL1649111, “Restoration of susceptibility of intracellular methicillin-resistant Staphylococcus aureus to beta-lactams: comparison of strains, cells, and antibiotics” (Antimicrob Agents Chemother, 2008).)
